Screens: PubChem, Columbia University Molecular Screening Center
Many of the other results were omitted from the sample, so hits are more common in it than they were.
INS promoter act: activators of insulin promoter-driven GFP, primary screen, imaging, TRM-6 cells (human fetal islet line), eGFP reporter, cell count | plate-scaled: unstimulated 0, stimulated control 100 | activation, % at 2 µM | hit rate 0.81% among 130,000;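 active = activation at 2 µM above a set limit, confirmed on inspection of the cell images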;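 note: share of cells whose green reporter signal exceeds an intensity cutoff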
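Test system: TRM-6 insulin promoter–eGFP reporter cells / Quantity: 1,000 cells per well / Reagent: tamoxifen inducer, 0.75 µM, in seeding medium / Compound dosing: 2 µM final, single concentration / Schedule: overnight tamoxifen, then two-day compound incubation at 37 °C / Measured by: automated fluorescence imaging of paraformaldehyde-fixed, Hoechst-counterstained cells, green channel / Read-out: percent activation from GFP-positive cell fraction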
Of the large screens only hits and unclear results are named; the others gave an inactive call.

Cc1c(OCc2nn[nH]n2)ccc2c3c(c(=O)oc12)CCCC3	none
CSc1ccc(S(=O)(=O)Nc2ccc(F)cc2)cc1	INS promoter act 420.0
Cc1cc(C(=O)COC(=O)CCc2nc3ccccc3s2)c(C)n1C	INS promoter act 77.8
Cc1cc(C)cc(-n2nnnc2-c2cn(C)nc2C(F)(F)F)c1	INS promoter act 132
Cc1ccccc1C(=O)Oc1cc(N)n(S(=O)(=O)c2ccccc2)n1	none
Cc1nn(Cc2ccccc2)c(C)c1NC(=O)CCCn1nc([N+](=O)[O-])c(Cl)c1C	none
COC(=O)C(C)Sc1nc(-c2ccc(OC)cc2)nc2c1c(=O)n(C)c(=O)n2C (configuration not stated)	none
COCCNC(=S)NNc1cccc(C(=O)O)c1	none
Cc1ccccc1C(=O)OCCN1CCOCC1	none
CCc1c(C)sc(NC(=O)C2CCCO2)c1C#N (configuration not stated)	none
COc1cccc(CNC(=O)CC2C(=O)NCCN2Cc2ccoc2)c1OC (configuration not stated)	none
Cc1nnc(NC(=O)CSc2nnc(C)n2Cc2ccccc2)s1	none
CCn1ccc(C(=O)Nc2c(C)nn(Cc3c(F)c(F)c(F)c(F)c3F)c2C)n1	INS promoter act 364
O=C(Cc1cccs1)N1CCCC(c2nc3c(nnn3Cc3cccc(Cl)c3)c(=O)[nH]2)C1 (configuration not stated)	none
O=[N+]([O-])c1ccc(-c2nnc(CSc3nc(-c4ccccc4)nc4ccc(F)cc34)o2)cc1	none
Cc1ccc(C(C(=O)NC2CCCC2)N(C(=O)Cc2cccs2)c2ccc(C)c(C)c2)o1 (configuration not stated)	none
CCN1C(=O)N(CC)C2C1N(CO)C(=O)N2CO (configuration not stated)	none
CCc1cc2cc(C(=O)Nc3ccc(C)cc3)sc2s1	none
COc1cc(NC(=O)CS(=O)(=O)c2ccccc2)cc(OC)c1OC	none
CCN(CC)S(=O)(=O)c1ccc(Cl)c(C(=O)OC)c1	none
O=C(Nc1ccccc1N1CCOCC1)c1cccnc1	none
CCOc1ccc(N2C(=O)/C(=C/c3cccs3)N(C)C2=S)cc1	none
O=S(=O)(NCC1CCCO1)c1cccc(S(=O)(=O)N2CCCC2)c1 (configuration not stated)	none
CCc1ccccc1NC(=S)N(CCN(C)C)Cc1cccs1	none
Cc1nc2ccc(NC(=O)CCS(=O)(=O)c3ccc(Cl)cc3)cc2s1	none
COCCCn1c(CCC(=O)O)ccc1-c1cccs1	INS promoter act 86.5
O=C(COC(=O)CCc1ccc(S(=O)(=O)N2CCOCC2)cc1)NCc1ccccc1	none
Cc1cc(C)n(CC(O)Cn2c3ccc(Br)cc3c3cc(Br)ccc32)c(=O)n1 (configuration not stated)	INS promoter act 77.1
O=C(CN1C(=O)C2C3C=CC(C4CC34)C2C1=O)Oc1ccccc1 (configuration not stated)	none
C[N+]1(C2CCC3CCCC2C3O)CCCC1 (configuration not stated)	none
CCOC(=O)C1CCN(C(=O)CSc2nccc(C)n2)CC1	none
NCCCC(N)(C(=O)O)C(F)F (configuration not stated)	none
CCN(CC)S(=O)(=O)c1cccc(NC(=O)c2ccc(C#N)cc2)c1	none
Cc1cc(C)c2[nH]c(=O)c(CN(Cc3cccs3)C(=S)NCC3CCCO3)cc2c1 (configuration not stated)	none
COc1ccc2nc(NC(=O)Nc3ccccc3)sc2c1	none
CCOc1ccc2c(c1)/C(=C(\C(Cl)=C(Cl)Cl)[N+](=O)[O-])N2	INS promoter act 376
O=C(Nc1cccc2oc(=O)ccc12)c1ccc([N+](=O)[O-])cc1[N+](=O)[O-]	none
O=C(NCCc1ccccc1)c1oc2ccccc2c1COc1ccccc1	INS promoter act 80.0
CC[n+]1c(/C=C/C=C/N(C(C)=O)c2ccccc2)sc2cc(OC)ccc21	INS promoter act 270.4
COc1ccc(-c2cnc(SCC(=O)Nc3ccc4c(c3)OCO4)n2Cc2ccco2)cc1	none
Cc1ccc(NC(=O)COC(=O)CN2C(=O)NC(C)(C)C2=O)cc1S(=O)(=O)N1CCOCC1	none
CCOCCCNC(=O)CNC(=S)N(Cc1ccc(C)cc1)Cc1ccco1	none
CCOC(=O)c1ccc(NC(=O)Cn2ncc(Cl)c(Cl)c2=O)cc1	none
CC1(C(=O)O)Oc2cccnc2NC1=O (configuration not stated)	INS promoter act 409.1
Cc1ccc(NC(=O)c2ccncc2)cc1[N+](=O)[O-]	none
O=c1ccc(-c2ccc([N+](=O)[O-])cc2)nn1-c1ccccc1	none
O=C(CCCC(=O)NCC1CCCO1)NCC1CCCO1 (configuration not stated)	INS promoter act 256.5
Cc1ccccc1N(CC(N)=O)S(C)(=O)=O	none
